{"source": "paper PMC11913021", "about": "(Journal of Medicinal Chemistry, 2024)", "biological_target": "T1, PLD1 (Homo sapiens, UniProt Q13393)", "T1 sequence (Q13393 1-1074)": "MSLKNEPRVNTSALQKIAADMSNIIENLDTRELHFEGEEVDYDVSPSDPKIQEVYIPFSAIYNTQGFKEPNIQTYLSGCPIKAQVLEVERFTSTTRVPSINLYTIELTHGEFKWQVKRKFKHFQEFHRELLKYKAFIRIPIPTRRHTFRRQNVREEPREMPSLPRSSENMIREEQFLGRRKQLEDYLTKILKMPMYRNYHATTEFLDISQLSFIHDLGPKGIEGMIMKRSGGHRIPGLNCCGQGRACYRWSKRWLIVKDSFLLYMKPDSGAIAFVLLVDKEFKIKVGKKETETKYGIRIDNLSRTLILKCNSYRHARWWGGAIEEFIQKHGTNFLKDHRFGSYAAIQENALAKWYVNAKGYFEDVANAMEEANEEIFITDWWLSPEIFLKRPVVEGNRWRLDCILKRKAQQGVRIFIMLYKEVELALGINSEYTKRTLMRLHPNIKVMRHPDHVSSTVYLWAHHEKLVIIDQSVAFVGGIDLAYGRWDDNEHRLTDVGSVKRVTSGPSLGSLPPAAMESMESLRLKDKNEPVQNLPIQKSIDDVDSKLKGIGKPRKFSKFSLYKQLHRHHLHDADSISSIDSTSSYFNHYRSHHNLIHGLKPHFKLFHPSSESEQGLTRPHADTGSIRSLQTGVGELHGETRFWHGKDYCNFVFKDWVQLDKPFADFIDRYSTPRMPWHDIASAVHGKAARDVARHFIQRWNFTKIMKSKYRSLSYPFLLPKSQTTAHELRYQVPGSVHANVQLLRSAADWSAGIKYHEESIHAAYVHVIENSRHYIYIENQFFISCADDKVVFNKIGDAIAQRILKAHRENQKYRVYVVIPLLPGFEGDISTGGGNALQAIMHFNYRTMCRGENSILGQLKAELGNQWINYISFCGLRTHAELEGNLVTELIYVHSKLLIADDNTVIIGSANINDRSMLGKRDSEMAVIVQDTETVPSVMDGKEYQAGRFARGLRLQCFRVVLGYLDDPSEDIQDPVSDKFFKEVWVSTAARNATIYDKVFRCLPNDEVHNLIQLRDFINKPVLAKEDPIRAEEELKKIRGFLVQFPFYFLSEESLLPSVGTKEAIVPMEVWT", "assay": "Drug affinity responsive target stability", "type": "binding", "conditions": "DARTS with immunoblotting", "how_it_was_run": "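A549 cells lysed in buffer with protease and phosphatase inhibitors. Cleared supernatant incubated with test compound for 1 h at RT, then digested with Pronase for 10 min at RT. Digestion stopped with SDS loading buffer and boiling at 100 °C for 5 min. PLD1 was detected by immunoblot, with β-tubulin as control.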"}
{"substance": "N-(3,5-Bis(trifluoromethyl)phenyl)-3-(1H-indol-3-yl)propanamide [3r]", "values": [{"measurement": "stability of PLD1 against Pronase", "value": "increased stability"}]}
